This note sets out measurements from ChEMBL document CHEMBL4513216, “Probing the Open Global Health Chemical Diversity Library for Multistage-Active Starting Points for Next-Generation Antimalarials” (ACS Infect Dis, 2020).

The data set can be described thus: Toxicity liver stage against HepG2, at 10uM. The data set is classed as cell-based. Also noted: test concentration 10 uM, cell line HepG2-A16-CD81EGFP. The settings on record: human, HepG2-A16-CD81EGFP cells; read-out: INHIBITION
Put shortly:
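Uninfected HepG2-A16-CD81EGFP cells, 3 × 10^3 per well, 1536-well, plated on prespotted compound at 10 μM final, parasite-free screening media added to match infected plates; puromycin 10 μM positive, DMSO 0.5% negative; run in parallel with 48 h PbLuc assay at 37 °C, 5% CO2; viability by CellTiter-Glo luminescence, normalized to controls.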

Turning to `CC(C)n1nnc(CC(=O)NCC2(c3ccccc3F)CCOCC2)n1`, the cytotoxicity at 10 µM was found to be 2.35%.

For `CCc1n[nH]c(C2CN(C(=O)CCOCC(F)(F)F)CCO2)n1` (stereo unspecified), the cytotoxicity at 10 µM is 10.4%.

Regarding `CN1CC(=O)N(c2ccsc2)CC12CCN(Cc1cnn(C)c1)C2` (stereo unspecified), the cytotoxicity at 10 µM was found to be 0.0218%.

For `Cc1ncc(-c2ccncc2)c(C2CCCN(C(=O)c3ccno3)C2)n1` (stereo unspecified), the cytotoxicity at 10 µM amounted to 11.9%.

Regarding `Cc1cc(-c2cnc(N3CCC(O)CC3)nc2-c2cccnc2C)on1`, the cytotoxicity at 10 µM is -25.2%.

For the molecule `Cc1cc(O)c(OCC(=O)/N=c2\[nH]cc(C)s2)cn1`, the cytotoxicity at 10 µM was -12.4%.

In the case of `COc1cccc(C(=O)N2CCCC(c3cc(C)[nH]n3)C2)c1OC` (stereo unspecified), the cytotoxicity at 10 µM is -7.4%.

As to `COc1ccc(Cl)cc1NCCC(=O)NCCNc1cnccn1`, the cytotoxicity at 10 µM is -10.3%.

Consider `CN1CC(=O)N(c2cccnc2)CC12CCN(C(=O)C1CCCCC1)C2` (stereo unspecified), for which the cytotoxicity at 10 µM stood at 1.55%.

With `Cc1cccc(C(C)(C)NC(=O)CS(=O)(=O)CC(C)C)c1`, the cytotoxicity at 10 µM was found to be 0.927%.

Regarding `Cc1[nH]nc2ncc(C(=O)N3CCN(CC(C)C)CC3)cc12`, the cytotoxicity at 10 µM is -3.88%.

On to `O=C(NCc1nc(C2CCCCC2)no1)C1CC(=O)N(C2CCCC2)C1` (stereo unspecified), for which the cytotoxicity at 10 µM came to 0.761%.

As for `CCS(=O)(=O)N1CCC2(CN(c3cccc(C)n3)C2)C1`, the cytotoxicity at 10 µM stood at 3.5%.

For `Cc1cccc(N2CC3(CCN(Cc4nccn4C)C3)CC2=O)c1` (stereo unspecified), the cytotoxicity at 10 µM was -78.6%.

On to `COCCOc1ccnc(-c2noc([C@@H]3CCCN3CC(C)C)n2)c1`, for which the cytotoxicity at 10 µM was -8.64%.

As to `CCC(C)N(C)CCNC(=O)c1ccccc1OCCOC` (stereo unspecified), the cytotoxicity at 10 µM was 0.386%.

As for `CCOc1ncccc1NC(=O)N1CCN(c2cccc(C)c2C)CC1`, the cytotoxicity at 10 µM was 81.2%.

With `CC(=O)NCC1CCCN(C(=O)Cc2c(C)noc2C)C1` (stereo unspecified), the cytotoxicity at 10 µM came to 17.4%.

As for `CCC[C@H]1CN(CCS(C)(=O)=O)C[C@@H]1NC(=O)c1ccccn1`, the cytotoxicity at 10 µM was found to be 1.13%.

For the molecule `N#Cc1ccnc(N2CCC(c3nccn3Cc3cscn3)CC2)c1`, the cytotoxicity at 10 µM was -12.4%.

As to `CC(NCc1ccc(OCC(N)=O)cc1)c1ccc(Cl)cc1Cl` (stereo unspecified), the cytotoxicity at 10 µM came out at 13.1%.

Turning to `C[C@@H]1C[C@H](C(F)(F)F)n2nc(C3CCN(S(C)(=O)=O)CC3)cc2N1`, the cytotoxicity at 10 µM was -16.9%.

With `c1ccc(-c2noc3c2CN(CC2CC2)CC3)cc1`, the cytotoxicity at 10 µM is -13.2%.

Regarding `Cc1cnc(N2CCN(C(C)C(N)=O)CC2)nc1` (stereo unspecified), the cytotoxicity at 10 µM is 0.399%.

On to `CCC(CC)(CNC(=O)OC(C)(C)C)NC(=O)C1CCCO1` (stereo unspecified), for which the cytotoxicity at 10 µM is 1.41%.

Take `COCc1nc(C(=O)N2CCCC(n3nc(C)cc3C)C2)cs1` (stereo unspecified): the cytotoxicity at 10 µM was -8.57%.

Take `CCc1nccn1C1CCCN(C(=O)c2ccc(N(C)C)nn2)C1` (stereo unspecified): the cytotoxicity at 10 µM came out at 3.19%.

For the molecule `COc1ccc(C2(NCc3noc(C4CC4)n3)CCOCC2)cc1`, the cytotoxicity at 10 µM is -6.44%.

For the molecule `CCC[C@H]1CN(Cc2ccc(N(C)C)nc2)C[C@@H]1NC(=O)CCOC`, the cytotoxicity at 10 µM was found to be 15.5%.

For `CC(C)CN1C(=O)C[C@@H]2[C@@H]1CCN2Cc1cccc(C#N)c1`, the cytotoxicity at 10 µM was -66.4%.

Turning to `CNC(=O)N1CCC2(CC1)CNc1ccc(F)cc12`, the cytotoxicity at 10 µM is 10.1%.

For `Cc1cccc(-c2noc(CN3CCCC3Cn3cccn3)n2)c1` (stereo unspecified), the cytotoxicity at 10 µM turned out to be 1.68%.

For the molecule `Cc1csc(C2CCCN(C(=O)c3cccc4c3OCO4)C2)n1` (stereo unspecified), the cytotoxicity at 10 µM was -4.11%.

On to `CC1CN(Cc2ccc(-n3cccn3)cc2)CCO1` (stereo unspecified), for which the cytotoxicity at 10 µM is -7.18%.

Regarding `CC(C)NC(=O)C1CCc2nnc(CNC(=O)c3cccnc3)n21` (stereo unspecified), the cytotoxicity at 10 µM is 6.94%.

As to `Cc1ccc(CN2CCc3c(COC(C)C)nn(C)c3C2)s1`, the cytotoxicity at 10 µM was 0.661%.

Consider `Cc1noc(C)c1CN1CCO[C@H]2CN(Cc3cccc(F)c3)C[C@H]21`, for which the cytotoxicity at 10 µM was -99.8%.

For the molecule `COCCN1CCC(CN(CC2CCCO2)C(=O)CCC(F)(F)F)CC1` (stereo unspecified), the cytotoxicity at 10 µM was 2.13%.

For the molecule `NCCc1nc(N(Cc2nccs2)C2CC2)c2ccccc2n1`, the cytotoxicity at 10 µM was -16.1%.

`NC(=O)C1CCN(Cn2nc(-c3ccc(F)cc3)oc2=O)CC1`: the cytotoxicity at 10 µM was -19.6%.

`C[C@@H]1CN(C(=O)c2cccs2)C[C@]12CCN(CCN(C)C)C2=O`: the cytotoxicity at 10 µM is 4.4%.

`Cc1nn(C)c2nc(N(C)CC3CCN(CC(C)C)C3)sc12` (stereo unspecified): the cytotoxicity at 10 µM was -8.13%.

`O=C(c1ccsc1)N1CCO[C@@H]2CN(Cc3ccco3)CC[C@@H]2C1`: the cytotoxicity at 10 µM is -98.6%.

For `CCn1cc(CN2CCCN(C(=O)C3(C#N)CCCCC3)CC2)cn1`, the cytotoxicity at 10 µM is -53.5%.

For `CCN(CC)S(=O)(=O)c1csc(C(=O)N2CCC(C(N)=O)CC2)c1`, the cytotoxicity at 10 µM was -43.9%.

`CN(C)c1cc(C(=O)N2CCCCCC2)ccn1`: the cytotoxicity at 10 µM is -8.83%.

`CN(C)c1nc(N)nc(CSCCC(=O)Nc2ccc(F)cc2)n1`: the cytotoxicity at 10 µM is -1.33%.

For the molecule `CC(=O)Nc1nc(CN2CCCC2Cn2cncn2)cs1` (stereo unspecified), the cytotoxicity at 10 µM is 0.222%.

For the molecule `CC(C)c1nsc(N2CCSCC2)n1`, the cytotoxicity at 10 µM is -11.6%.

As for `Cc1cnn(CC2CN(c3cnc4ccccc4n3)CCO2)c1` (stereo unspecified), the cytotoxicity at 10 µM was found to be 2.02%.

`CCc1cc(NC(=O)c2cccc(OCC(F)(F)F)n2)[nH]n1`: the cytotoxicity at 10 µM is -1.42%.

As for `COCCN1CCCC(c2ccnc3c(C(N)=O)cnn23)C1` (stereo unspecified), the cytotoxicity at 10 µM came out at 2.05%.

With `CC(c1nc(C2CC2)no1)N1CCN(CCCN2CCCC2=O)CC1` (stereo unspecified), the cytotoxicity at 10 µM is -13.4%.

For the molecule `Cc1cc(CCC(=O)NCc2nccn2C)ccc1Br`, the cytotoxicity at 10 µM was determined as 2.95%.

In the case of `CC(C)c1noc(C(C)N2CCC(c3nc4ccccc4o3)CC2)n1` (stereo unspecified), the cytotoxicity at 10 µM stood at 8.05%.

As to `Clc1cccnc1OC1CCNCC1`, the cytotoxicity at 10 µM was -10.9%.

Consider `CCC[C@H]1CN(CCS(C)(=O)=O)C[C@@H]1NC(=O)c1cc(CC)on1`, for which the cytotoxicity at 10 µM is -2.42%.

For the molecule `CCN1C[C@@H]2[C@@H](OC)CCN(C(=O)c3cc(C)nn3CC)[C@@H]2C1`, the cytotoxicity at 10 µM is -118%.

In the case of `CC(=O)N1CCN(C(=O)NCCCc2cn[nH]c2C)CC1`, the cytotoxicity at 10 µM stood at 12.1%.

On to `CCc1nc(CN(C)C(=O)C2CC(=O)N(c3cccc(O)c3)C2)no1` (stereo unspecified), for which the cytotoxicity at 10 µM was -10.2%.

Turning to `NC1(CNC(=O)c2cc3ccccc3[nH]2)CCCC1`, the cytotoxicity at 10 µM turned out to be 15.5%.

Turning to `COC(=O)NC1(C(=O)NCc2ccc(-c3ccn[nH]3)cc2)CCCC1`, the cytotoxicity at 10 µM was -7.65%.

In the case of `O=C(O)c1cncc(Cc2cccc(F)c2)c1`, the cytotoxicity at 10 µM was 5.31%.

Consider `O=C(c1cccnc1)N1CCn2cc(CN3CCCC3)nc2C1`, for which the cytotoxicity at 10 µM is -74.8%.

On to `CC(C)Oc1cccc(C(=O)C2CCCN(C(=O)c3cncs3)C2)c1` (stereo unspecified), for which the cytotoxicity at 10 µM amounted to 3.19%.

Turning to `O=C(NCCNc1cnccn1)N1CC=C(c2ccc(O)cc2)CC1`, the cytotoxicity at 10 µM amounted to 18.6%.

For `COc1cccc(N2CCN(CC(O)c3ccc(C)cc3)CC2)c1` (stereo unspecified), the cytotoxicity at 10 µM was -11.6%.

As for `NC(=O)C(NC1CCN(CC2CCCCC2)CC1)c1ccccc1` (stereo unspecified), the cytotoxicity at 10 µM was -4.57%.

Turning to `Cc1cnn(CC2CCCN2C(=O)Cc2c(C)nc(C)[nH]c2=O)c1` (stereo unspecified), the cytotoxicity at 10 µM is -3.63%.

Regarding `O=C(CCc1cccnc1)N1CCC(c2cnccn2)CC1`, the cytotoxicity at 10 µM is -10.4%.

Turning to `Cn1ccnc1CN1CCC2(CC1)CCN(Cc1ccoc1)C2`, the cytotoxicity at 10 µM is -6.08%.
